Experimental data taken from ChEMBL document CHEMBL3259727, “Cathepsin C inhibitors: property optimization and identification of a clinical candidate” (J Med Chem, 2014).
Activity calls are given as the source filed them. The calls are words filed in the database; no cut-off is given here.

Assays:
[1] = biological target: T1, Dipeptidyl peptidase 1 (Homo sapiens, UniProt P53634); assay: Inhibition of recombinant human cathepsin C using H-Gly-Arg-AMC as substrate preincubated for 30 mins before substrate addition measured after 60 mins by fluorescence assay
T1 sequence (P53634 25-134 limits assumed): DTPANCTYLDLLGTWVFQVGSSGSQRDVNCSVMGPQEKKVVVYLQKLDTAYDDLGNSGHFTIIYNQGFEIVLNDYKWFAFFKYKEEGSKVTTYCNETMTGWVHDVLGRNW
T1 sequence (P53634 231-394 limits assumed): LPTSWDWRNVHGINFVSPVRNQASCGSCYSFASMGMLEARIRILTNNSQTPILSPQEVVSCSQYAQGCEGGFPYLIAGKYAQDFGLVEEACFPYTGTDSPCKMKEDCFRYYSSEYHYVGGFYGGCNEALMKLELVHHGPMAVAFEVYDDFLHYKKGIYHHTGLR
T1 sequence (P53634 395-463 limits assumed): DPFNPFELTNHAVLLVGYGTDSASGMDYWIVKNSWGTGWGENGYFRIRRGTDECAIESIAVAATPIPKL

[2] = biological target: T1, Dipeptidyl peptidase 1; assay: Inhibition of cathepsin C in human THP1 cells assessed as inhibition of H-Gly-Phe-AFC cleavage by fluorescence assay; format: cell-based, THP-1
How it was run: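 Cellular CatC activity in human THP1 cells measured as cleavage of fluorogenic substrate H-Gly-Phe-AFC; pIC50 determined.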

[3] = Intrinsic clearance in human microsomes; format: ADME, Microsome
How it was run: (§1)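 Intrinsic clearance (Clint) determined in human liver microsome and rat hepatocyte preparations.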

[4] = Intrinsic clearance in rat hepatocytes assessed per million cells; format: ADME, cell-based, Hepatocyte; conditions: read-out: CLH; how it was run: as §1
[5] = biological target: Voltage-gated inwardly rectifying potassium channel KCNH2 (Homo sapiens, UniProt Q12809); assay: Inhibition of human ERG by electrophysiology assay
Sequence of Voltage-gated inwardly rectifying potassium channel KCNH2 (Q12809 whole entry): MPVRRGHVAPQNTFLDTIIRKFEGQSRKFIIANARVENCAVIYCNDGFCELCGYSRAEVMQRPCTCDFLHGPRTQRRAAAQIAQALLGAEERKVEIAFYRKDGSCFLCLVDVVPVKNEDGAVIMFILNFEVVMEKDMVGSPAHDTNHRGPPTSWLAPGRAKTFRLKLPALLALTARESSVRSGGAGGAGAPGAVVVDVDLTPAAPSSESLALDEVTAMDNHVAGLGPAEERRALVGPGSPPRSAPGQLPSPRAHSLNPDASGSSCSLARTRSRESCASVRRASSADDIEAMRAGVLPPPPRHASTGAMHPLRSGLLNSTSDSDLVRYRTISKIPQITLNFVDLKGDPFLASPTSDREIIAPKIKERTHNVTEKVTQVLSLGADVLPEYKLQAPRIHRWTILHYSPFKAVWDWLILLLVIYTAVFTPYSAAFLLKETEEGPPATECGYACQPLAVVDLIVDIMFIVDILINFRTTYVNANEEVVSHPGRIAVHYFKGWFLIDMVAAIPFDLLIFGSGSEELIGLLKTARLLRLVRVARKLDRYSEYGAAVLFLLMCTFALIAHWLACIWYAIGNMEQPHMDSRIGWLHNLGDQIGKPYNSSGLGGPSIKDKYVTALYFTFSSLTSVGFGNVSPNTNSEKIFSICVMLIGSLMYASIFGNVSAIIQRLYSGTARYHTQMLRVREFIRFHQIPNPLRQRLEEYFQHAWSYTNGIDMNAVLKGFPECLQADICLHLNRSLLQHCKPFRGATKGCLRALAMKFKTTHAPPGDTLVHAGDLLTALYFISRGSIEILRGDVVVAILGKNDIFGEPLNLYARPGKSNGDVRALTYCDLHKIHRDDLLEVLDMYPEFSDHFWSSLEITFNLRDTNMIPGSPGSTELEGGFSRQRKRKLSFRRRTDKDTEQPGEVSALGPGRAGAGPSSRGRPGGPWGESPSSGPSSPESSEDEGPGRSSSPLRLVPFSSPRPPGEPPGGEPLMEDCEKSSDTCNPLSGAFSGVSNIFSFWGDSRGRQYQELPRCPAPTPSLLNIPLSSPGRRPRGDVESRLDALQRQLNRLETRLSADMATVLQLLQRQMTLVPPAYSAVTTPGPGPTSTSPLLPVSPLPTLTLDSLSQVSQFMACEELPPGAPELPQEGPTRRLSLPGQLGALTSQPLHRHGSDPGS

[6] = Lipophilicity, log D of the compound; format: physicochemical; conditions: octanol/water
[7] = biological target: T2, Cathepsin K (Homo sapiens, UniProt P43235); assay: (§2) Inhibition of Cathepsin K (unknown origin)
T2 sequence (P43235 whole entry): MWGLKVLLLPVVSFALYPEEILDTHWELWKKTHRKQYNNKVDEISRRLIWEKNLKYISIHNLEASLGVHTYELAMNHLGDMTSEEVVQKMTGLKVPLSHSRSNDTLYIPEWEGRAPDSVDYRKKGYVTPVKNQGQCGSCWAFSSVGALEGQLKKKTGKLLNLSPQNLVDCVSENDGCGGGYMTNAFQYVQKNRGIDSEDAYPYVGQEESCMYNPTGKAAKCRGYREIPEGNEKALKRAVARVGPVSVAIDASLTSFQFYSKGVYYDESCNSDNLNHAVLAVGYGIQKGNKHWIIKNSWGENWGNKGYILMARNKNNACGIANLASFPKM

[8] = biological target: Procathepsin L (Homo sapiens, UniProt P07711); assay: Inhibition of Cathepsin L (unknown origin)
Sequence of Procathepsin L (P07711 whole entry): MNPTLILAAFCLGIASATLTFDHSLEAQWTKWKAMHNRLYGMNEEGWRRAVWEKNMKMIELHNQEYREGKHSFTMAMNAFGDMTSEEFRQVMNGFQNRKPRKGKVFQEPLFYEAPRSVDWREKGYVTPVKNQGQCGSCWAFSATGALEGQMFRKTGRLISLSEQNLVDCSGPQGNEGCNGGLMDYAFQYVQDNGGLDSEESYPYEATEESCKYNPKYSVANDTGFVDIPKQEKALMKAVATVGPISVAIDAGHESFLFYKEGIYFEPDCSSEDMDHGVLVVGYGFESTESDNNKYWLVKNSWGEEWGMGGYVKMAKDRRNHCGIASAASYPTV

[9] = biological target: Cathepsin S (Homo sapiens, UniProt P25774); assay: Inhibition of Cathepsin S (unknown origin)
Sequence of Cathepsin S (P25774 whole entry): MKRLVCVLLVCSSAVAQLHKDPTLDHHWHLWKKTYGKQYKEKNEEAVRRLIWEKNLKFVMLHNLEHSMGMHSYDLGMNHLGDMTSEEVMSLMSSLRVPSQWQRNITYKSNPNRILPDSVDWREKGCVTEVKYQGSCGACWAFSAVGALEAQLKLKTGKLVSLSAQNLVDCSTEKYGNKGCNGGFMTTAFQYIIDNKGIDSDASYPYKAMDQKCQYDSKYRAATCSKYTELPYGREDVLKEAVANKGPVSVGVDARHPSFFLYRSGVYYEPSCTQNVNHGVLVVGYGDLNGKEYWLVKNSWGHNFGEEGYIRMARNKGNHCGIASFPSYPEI

[10] = biological target: Cathepsin B (Homo sapiens, UniProt P07858); assay: Inhibition of Cathepsin B (unknown origin)
[11] = Induction of phospholipid accumulation in rat hepatoma cells; format: cell-based
[12] = Dissociation constant, pKa of the compound; format: physicochemical
[13] = biological target: T3, Cathepsin K (Homo sapiens) (UniProt P43235); assay: as §2
T3 sequence (whole entry): T2 sequence (P43235 whole entry)

[14] = Clearance in rat; format: ADME, organism-based; conditions: in vivo
[15] = Volume of distribution at steady state in rat; format: ADME, organism-based; conditions: in vivo, read-out: Vdss
[16] = Half life in rat; format: ADME, organism-based; conditions: in vivo
[17] = Bioavailability in rat; format: ADME, organism-based; conditions: in vivo
[18] = species: Rattus norvegicus; assay: Toxicity in rat assessed as liver hypertrophy; format: organism-based; conditions: in vivo
[19] = species: Rattus norvegicus; assay: Toxicity in rat assessed as liver cholangitis; format: organism-based; conditions: in vivo
[20] = species: Rattus norvegicus; assay: Toxicity in rat assessed as liver vacuolation; format: organism-based; conditions: in vivo
[21] = species: Rattus norvegicus; assay: Toxicity in rat assessed as foci of foaming macrophages in lung; format: organism-based
[22] = Clearance in mouse; format: ADME, organism-based; conditions: in vivo
[23] = Volume of distribution at steady state in mouse; format: ADME, organism-based; conditions: in vivo, read-out: Vdss
[24] = Half life in mouse; format: ADME, organism-based; conditions: in vivo
[25] = Bioavailability in mouse; format: ADME, organism-based; conditions: in vivo
[26] = Clearance in dog; format: ADME, organism-based, Canis lupus familiaris; conditions: in vivo
[27] = Volume of distribution at steady state in dog; format: ADME, organism-based, Canis lupus familiaris; conditions: in vivo, read-out: Vdss
[28] = Half life in dog; format: ADME, organism-based, Canis lupus familiaris; conditions: in vivo
[29] = Bioavailability in dog; format: ADME, organism-based, Canis lupus familiaris; conditions: in vivo
[30] = biological target: T4, Leukotriene B4 receptor (Homo sapiens, UniProt Q9NPC1+Q15722); assay: Binding affinity to leukotriene B4 receptor (unknown origin); format: protein assay
T4 sequence (Q15722 whole entry, looked up): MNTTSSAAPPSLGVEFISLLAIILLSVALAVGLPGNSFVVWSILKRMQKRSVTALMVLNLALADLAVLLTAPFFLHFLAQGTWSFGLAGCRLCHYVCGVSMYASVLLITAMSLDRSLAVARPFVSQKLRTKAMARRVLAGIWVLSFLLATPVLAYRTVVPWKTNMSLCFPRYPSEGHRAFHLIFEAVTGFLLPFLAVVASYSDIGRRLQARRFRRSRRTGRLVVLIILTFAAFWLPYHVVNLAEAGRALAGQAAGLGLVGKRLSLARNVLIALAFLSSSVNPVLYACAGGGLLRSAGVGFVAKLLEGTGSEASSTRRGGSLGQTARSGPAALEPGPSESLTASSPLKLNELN
T4 sequence (Q9NPC1 whole entry, looked up): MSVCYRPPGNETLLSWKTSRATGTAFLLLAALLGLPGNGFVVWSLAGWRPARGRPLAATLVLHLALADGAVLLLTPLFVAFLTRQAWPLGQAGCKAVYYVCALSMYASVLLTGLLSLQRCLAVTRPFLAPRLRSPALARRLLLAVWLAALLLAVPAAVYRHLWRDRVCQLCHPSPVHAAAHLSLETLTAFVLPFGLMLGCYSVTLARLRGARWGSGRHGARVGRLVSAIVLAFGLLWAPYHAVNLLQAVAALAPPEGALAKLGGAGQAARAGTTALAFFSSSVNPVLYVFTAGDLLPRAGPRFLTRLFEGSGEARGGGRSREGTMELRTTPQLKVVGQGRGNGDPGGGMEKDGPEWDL

[31] = biological target: T4, Leukotriene B4 receptor; assay: Binding affinity to leukotriene B4 receptor (unknown origin) at 10 uM; format: protein assay
How it was run: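 Screened at 10 μM in a human LTB4 binding assay within a panel of over 170 assays; percent inhibition reported.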

[32] = system: Plasma; assay: Stability in rat plasma; format: ADME, cell-free
[33] = system: Plasma; assay: Stability in human plasma; format: ADME, cell-free
[34] = system: Hepatocyte; assay: Metabolic stability in rat hepatocytes assessed per compound oxidation by LC-MS/MS analysis; format: ADME, cell-based
[35] = system: Hepatocyte; assay: Metabolic stability in human hepatocytes assessed per compound oxidation by LC-MS/MS analysis; format: ADME, cell-based
[36] = biological target: T3, Cathepsin K (Homo sapiens); assay: Inhibition of Cathepsin K (unknown origin) at 10 uM

CN1Cc2cc(-c3ccc(C[C@@H](C#N)NC(=O)[C@@H]4C[C@@H](O)CCN4)cc3)ccc2C1=O
IC50 [1]: 0.00398 µM | IC50 [2]: 0.0398 µM | microsomal CLint [3]: < 4 µL/min/mg | hepatocyte CLint [4]: < 4 µL/min/1e6 cells | IC50 [5]: > 33 µM | logD [6]: 0.5 | IC50 [7]: 7.94 µM | IC50 [8]: > 10 µM | IC50 [9]: > 10 µM | IC50 [10]: > 10 µM | EC50 [11]: > 120 µM

N#C[C@H](Cc1ccc(-c2ccccc2)cc1)NC(=O)C1(N)CCOCC1
IC50 [1]: 0.002 µM | IC50 [2]: 0.0316 µM | microsomal CLint [3]: > 150 µL/min/mg | hepatocyte CLint [4]: > 150 µL/min/1e6 cells | IC50 [5]: > 33 µM | logD [6]: 2.3 | pKa [12]: 5.4 | inhibition [13]: inactive

N#Cc1ccc(-c2ccc(C[C@@H](C#N)NC(=O)C3(N)CCOCC3)cc2)cc1
microsomal CLint [3]: 3.6 µL/min/mg | hepatocyte CLint [4]: 2.9 µL/min/1e6 cells | IC50 [5]: 26 µM | clearance [14]: 9 mL/min/kg | Vd [15]: 1.9 L/kg | half-life [16]: 3.5 h | bioavailability [17]: 92% | logD [6]: 1.9 | pKa [12]: 5.8 | IC50 [7]: > 10 µM | IC50 [8]: > 10 µM | IC50 [9]: > 10 µM | IC50 [10]: > 10 µM | EC50 [11]: > 100 µM | Activity [18]: Non-toxic | Activity [19]: Non-toxic | Activity [20]: Non-toxic | Activity [21]: Non-toxic | clearance [22]: 9 mL/min/kg | Vd [23]: 1.6 L/kg | half-life [24]: 2 h | bioavailability [25]: 95% | clearance [26]: 2 mL/min/kg | Vd [27]: 1.4 L/kg | half-life [28]: 11.6 h | bioavailability [29]: 72% | IC50 [30]: 2 µM | inhibition [31]: 69%

CC[C@H](N)C(=O)N[C@H](C#N)Cc1ccc(-c2ccccc2)cc1
IC50 [1]: 0.002 µM | IC50 [2]: 0.0631 µM

N#Cc1ccc(-c2ccc(C[C@@H](C#N)NC(=O)[C@@H]3C[C@@H](O)CCN3)cc2)cc1
IC50 [1]: 0.00501 µM | IC50 [2]: 0.0126 µM | microsomal CLint [3]: < 3 µL/min/mg | hepatocyte CLint [4]: 4 µL/min/1e6 cells | IC50 [5]: > 33 µM | logD [6]: 1.4 | pKa [12]: 7.6 | IC50 [7]: 6.31 µM | IC50 [8]: > 10 µM | IC50 [9]: > 10 µM | IC50 [10]: > 10 µM | EC50 [11]: 75 µM

N#C[C@H](Cc1ccc(-c2ccccc2)cc1)NC(=O)[C@@H]1CCCCN1
IC50 [2]: 0.158 µM | hepatocyte CLint [4]: > 150 µL/min/1e6 cells | Stability [32]: Stable | Stability [33]: Stable | Stability [34]: Unstable | Stability [35]: Unstable

CS(=O)(=O)c1cccc(-c2ccc(C[C@@H](C#N)NC(=O)C3(N)CCOCC3)cc2)c1
IC50 [1]: 0.000794 µM | IC50 [2]: 0.00794 µM | microsomal CLint [3]: < 3 µL/min/mg | hepatocyte CLint [4]: < 3 µL/min/1e6 cells | IC50 [5]: > 33 µM | logD [6]: 0.8 | pKa [12]: 6.3 | inhibition [13]: inactive

N#Cc1ccc(-c2ccc(C[C@@H](C#N)NC(=O)C3(N)CCCCC3)cc2)cc1
IC50 [1]: 0.00251 µM | IC50 [2]: 0.00316 µM | microsomal CLint [3]: 20 µL/min/mg | hepatocyte CLint [4]: 15 µL/min/1e6 cells | IC50 [5]: 9 µM | logD [6]: 2.9 | pKa [12]: 7.1

CN1Cc2cc(-c3ccc(C[C@@H](C#N)NC(=O)[C@@H]4CCCCN4)cc3)ccc2C1=O
IC50 [1]: 0.0251 µM | IC50 [2]: 0.00794 µM | microsomal CLint [3]: < 3 µL/min/mg | hepatocyte CLint [4]: 5 µL/min/1e6 cells | logD [6]: 1 | pKa [12]: 7.1 | IC50 [7]: 0.251 µM | IC50 [8]: > 10 µM | IC50 [9]: > 10 µM | IC50 [10]: > 10 µM

N#Cc1ccc(-c2ccc(C[C@@H](C#N)NC(=O)[C@@H]3CCCCN3)cc2)cc1
IC50 [1]: 0.0398 µM | IC50 [2]: 0.01 µM | microsomal CLint [3]: < 4 µL/min/mg | hepatocyte CLint [4]: < 3 µL/min/1e6 cells | IC50 [5]: 1.4 µM | clearance [14]: 16 mL/min/kg | Vd [15]: 5.6 L/kg | half-life [16]: 4.5 h | bioavailability [17]: 75% | logD [6]: 2.7 | pKa [12]: 8.4 | IC50 [7]: 1 µM | IC50 [8]: > 10 µM | IC50 [9]: > 10 µM | IC50 [10]: > 10 µM | EC50 [11]: 9 µM | Activity [18]: Toxic | Activity [19]: Toxic | Activity [20]: Toxic | Activity [21]: Toxic

CSc1cc(-c2ccc(C[C@@H](C#N)NC(=O)[C@@H]3CCCCN3)cc2)ccc1C#N
IC50 [1]: 0.00398 µM | IC50 [2]: 0.001 µM | microsomal CLint [3]: 7 µL/min/mg | hepatocyte CLint [4]: 13 µL/min/1e6 cells | IC50 [5]: 2.7 µM | IC50 [7]: 0.398 µM | IC50 [8]: > 10 µM | IC50 [9]: > 10 µM | IC50 [10]: > 10 µM

CN1Cc2ccc(-c3ccc(C[C@@H](C#N)NC(=O)C4(N)CCOCC4)cc3)cc2C1=O
IC50 [2]: 0.0501 µM | microsomal CLint [3]: < 3 µL/min/mg | hepatocyte CLint [4]: 41 µL/min/1e6 cells | IC50 [5]: > 33 µM | logD [6]: 1.1 | pKa [12]: 6.3 | IC50 [7]: 7.94 µM | inhibition [36]: 50%
